Experimental data as given in article PMC12716021 (Chemistry & Biodiversity, 2025).

Legend:
NO scavenging activity = conditions: read-out: IC50 NO; in vitro; standard gallic acid
Procedure, shortened: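 Sodium nitroprusside (10 mM, in sodium phosphate buffer pH 7.4) added to test compound ([…]) or distilled water as control, then incubated at 37°C for 2 h. Griess reagent added, and A540 read. NO scavenging % = (1 − A compound/A control) × 100.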

[1] = Ferric reducing antioxidant power; conditions: read-out: IC50 FRAP; in vitro; standard gallic acid
[2] = DPPH radical scavenging activity; conditions: read-out: IC50 DPPH; in vitro; standard gallic acid

O=C(O)c1cc(O)c(O)c(O)c1 [Gallic acid]
IC50 (NO scavenging activity): 78.5 µM
IC50 [1]: 117 µM
IC50 [2]: 105 µM
